Test results published in ChEMBL document CHEMBL4393705, “New chalcone-sulfonamide hybrids exhibiting anticancer and antituberculosis activity” (Eur J Med Chem, 2019).
≈ marks a conversion by molar mass, not a printed value.

Assays:
[1] = system: Mycobacterium tuberculosis; experiment: Antitubercular activity against Mycobacterium tuberculosis H37Rv ATCC27294 measured after 2-3 weeks by agar dilution SPOTi assay; assay type: functional; settings: H37Rv ATCC 27294
Procedure, shortened: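 Agar dilution SPOTi on Middlebrook 7H10 with 0.5% glycerol and 10% OADC. Final compound levels 50, 20, 10, 5, 2 mg/L, added from DMSO dilutions. 2 µL of a 10^6 CFU/mL inoculum from a 4-week Löwenstein-Jensen culture spotted per well, incubated 2-3 weeks at 37°C. MIC is the lowest concentration with no visible growth. Repeated on a separate day; isoniazid was the reference.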

SK-OV-3 = experiment: Anticancer activity against human SKOV3 cells assessed as cell growth inhibition measured after 48 hrs by SRB assay; assay type: functional; settings: SK-OV-3, 48 h
Procedure, shortened: (§1)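 NCI 60-cell screen, five-dose mode at 100, 10, 1.0, 0.1 and 0.01 µM. Cells grown in RPMI-1640 with 5% FBS and 2 mM L-glutamine, seeded and held 24 h at 37°C, 5% CO2, then exposed for 48 h. Fixed with cold TCA (10% final), stained with 0.4% SRB and read at 515 nm. Time-zero plates were used. GI50 is the concentration giving 50% lower net protein increase than control.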

RXF 393 = experiment: Anticancer activity against human RXF393 cells assessed as cell growth inhibition measured after 48 hrs by SRB assay; assay type: functional; settings: RXF 393, 48 h
Procedure, shortened: (§2)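 NCI-60 five-dose screen at 100, 10, 1.0, 0.1 and 0.01 µM final. Cells in RPMI-1640 with 5% FBS and 2 mM glutamine were seeded 24 h ahead at 37°C, 5% CO2. Compound exposure was 48 h, followed by TCA fixation and SRB staining, read at 515 nm. GI50 is the concentration giving 50% lower net protein increase than control, using time-zero plates.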

SW-620 = experiment: Anticancer activity against human SW620 cells assessed as cell growth inhibition measured after 48 hrs by SRB assay; assay type: functional; settings: SW-620, 48 h; for CC50: read-out: LC50 (the source's name); procedure, shortened: as §1
T47D = experiment: Anticancer activity against human T47D cells assessed as cell growth inhibition measured after 48 hrs by SRB assay; assay type: functional; procedure, shortened: as §1
SN12C = experiment: Anticancer activity against human SN12C cells assessed as cell growth inhibition measured after 48 hrs by SRB assay; assay type: functional; procedure, shortened: as §1
SK-MEL-2 = experiment: Anticancer activity against human SK-MEL-2 cells assessed as cell growth inhibition measured after 48 hrs by SRB assay; assay type: functional; settings: SK-MEL-2, 48 h; for CC50: read-out: LC50 (the source's name); procedure, shortened: as §1
CAKI-1 = experiment: Anticancer activity against human Caki1 cells assessed as cell growth inhibition measured after 48 hrs by SRB assay; assay type: functional; settings: CAKI-1, 48 h; procedure, shortened: as §2
HCT-15 = experiment: Anticancer activity against human HCT15 cells assessed as cell growth inhibition measured after 48 hrs by SRB assay; assay type: functional; settings: HCT-15, 48 h; procedure, shortened: as §2
UACC-62 = experiment: Anticancer activity against human UACC62 cells assessed as cell growth inhibition measured after 48 hrs by SRB assay; assay type: functional; settings: UACC-62, 48 h; for CC50: read-out: LC50 (the source's name); procedure, shortened: as §1
IGROV-1 = experiment: Anticancer activity against human IGROV1 cells assessed as cell growth inhibition measured after 48 hrs by SRB assay; assay type: functional; settings: IGROV-1, 48 h; procedure, shortened: as §2
OVCAR-8 = experiment: Anticancer activity against human OVCAR8 cells assessed as cell growth inhibition measured after 48 hrs by SRB assay; assay type: functional; settings: OVCAR-8, 48 h; procedure, shortened: as §2
NCI-H23 = experiment: Anticancer activity against human NCI-H23 cells assessed as cell growth inhibition measured after 48 hrs by SRB assay; assay type: functional; settings: NCI-H23, 48 h; procedure, shortened: as §2
SK-MEL-5 = experiment: Anticancer activity against human SK-MEL-5 cells assessed as cell growth inhibition measured after 48 hrs by SRB assay; assay type: functional; settings: SK-MEL-5, 48 h; for CC50: read-out: LC50 (the source's name); procedure, shortened: as §1
EKVX = experiment: Anticancer activity against human EKVX cells assessed as cell growth inhibition measured after 48 hrs by SRB assay; assay type: functional; procedure, shortened: as §2
OVCAR-3 = experiment: Anticancer activity against human OVCAR3 cells assessed as cell growth inhibition measured after 48 hrs by SRB assay; assay type: functional; settings: OVCAR-3, 48 h; procedure, shortened: as §2
NIH3T3 = experiment: Cytotoxicity against mouse 3T3 cells assessed as cell viability measured after 48 hrs by MTT assay; assay type: cell-based; settings: nih3t3, 48 h
Procedure, shortened: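 3T3 fibroblasts in DMEM with 10% FBS and penicillin-streptomycin, seeded at 10^4 cells/well 24 h prior. Exposed 48 h to two-fold serial dilutions from a 100 mg/mL DMSO stock. MTT (5 mg/mL in PBS) added for 1.5 h, formazan dissolved in DMSO, read at 530 nm. Duplicate runs on different days. Value interpolated between DMSO (100%) and cycloheximide (0%) controls.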

PC-3 = experiment: Anticancer activity against human PC3 cells assessed as cell growth inhibition measured after 48 hrs by SRB assay; assay type: functional; settings: PC-3, 48 h; procedure, shortened: as §2
SK-MEL-28 = experiment: Anticancer activity against human SK-MEL-28 cells assessed as cell growth inhibition measured after 48 hrs by SRB assay; assay type: functional; settings: SK-MEL-28, 48 h; for CC50: read-out: LC50 (the source's name); procedure, shortened: as §1
OVCAR-5 = experiment: Anticancer activity against human OVCAR5 cells assessed as cell growth inhibition measured after 48 hrs by SRB assay; assay type: functional; settings: OVCAR-5, 48 h; for CC50: read-out: LC50 (the source's name); procedure, shortened: as §2
TK-10 = experiment: Anticancer activity against human TK10 cells assessed as cell growth inhibition measured after 48 hrs by SRB assay; assay type: functional; settings: TK-10, 48 h; for CC50: read-out: LC50 (the source's name); procedure, shortened: as §1
[2] = Selectivity index, ratio of LC50 for mouse 3T3 cells to MIC for Mycobacterium tuberculosis H37Rv ATCC27294; assay type: toxicity; settings: read-out: Selectivity Index
Staphylococcus aureus = experiment: Antibacterial activity against Staphylococcus aureus measured every 120 mins for 36 hrs by LB broth two-fold serial dilution method; assay type: functional
Procedure, shortened: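 Panel of 12 laboratory and clinical S. aureus strains with varied drug-susceptibility patterns. Compounds were two-fold serially diluted in LB broth from a maximum of 32 mg/L. Growth was followed by OD600 every 120 min for 36 h. Vancomycin was the positive control, and runs were in duplicate.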

Malme-3M = experiment: Anticancer activity against human MALME-3M cells assessed as cell growth inhibition measured after 48 hrs by SRB assay; assay type: functional; procedure, shortened: as §2
OVCAR-4 = experiment: Anticancer activity against human OVCAR4 cells assessed as cell growth inhibition measured after 48 hrs by SRB assay; assay type: functional; settings: OVCAR-4, 48 h; procedure, shortened: as §2
SF-539 = experiment: Anticancer activity against human SF539 cells assessed as cell growth inhibition measured after 48 hrs by SRB assay; assay type: functional; settings: SF-539, 48 h; for CC50: read-out: LC50 (the source's name); procedure, shortened: as §1

Work on COc1ccc(C(=O)/C=C/c2ccc(Cl)cc2)cc1S(=O)(=O)Nc1c(N)nc(SC)[nH]c1=O yielded an MIC [1] of 20 µM (≈ 10.1 µg/mL), a GI50 (SK-OV-3) of 3.65 µM and an LC50 (concentration killing 50% of cells relative to time zero) (SK-OV-3) of 36.6 µM. For the same compound, the GI50 (RXF 393) was 1.6 µM, the LC50 (concentration causing 50% net cell kill) (RXF 393) was 6.67 µM and the GI50 (SW-620) was 1.58 µM. It also gave a CC50 (SW-620) of 28.3 µM, a GI50 (T47D) of 2.45 µM and an LC50 (T47D) of 38.8 µM. For the same compound, the GI50 (SN12C) was 3.45 µM, the LC50 (concentration giving 50% net cell kill) (SN12C) was 73.4 µM and the GI50 (SK-MEL-2) was 12.8 µM. For the same compound, the CC50 (SK-MEL-2) was 61.1 µM, the GI50 (CAKI-1) was 3.83 µM and the LC50 (CAKI-1) was 79.5 µM. It also gave a GI50 (HCT-15) of 3.24 µM, an LC50 (concentration killing 50% of cells) (HCT-15) of 83.9 µM and a GI50 (UACC-62) of 2.33 µM. For the same compound, the CC50 (UACC-62) was 27.4 µM, the GI50 (IGROV-1) was 3.25 µM and the LC50 (concentration giving 50% net cell kill) (IGROV-1) was 80.2 µM. It also gave a GI50 (OVCAR-8) of 3.07 µM, an LC50 (concentration giving 50% net cell kill) (OVCAR-8) of 37.1 µM and a GI50 (NCI-H23) of 2.53 µM. The LC50 (NCI-H23) was 40.4 µM, the GI50 (SK-MEL-5) was 2.72 µM and the CC50 (SK-MEL-5) was 32 µM. It also gave a GI50 (EKVX) of 3.94 µM, an LC50 (concentration killing 50% of cells) (EKVX) of 80.3 µM and a GI50 (OVCAR-3) of 1.94 µM. For the same compound, the LC50 (OVCAR-3) was 8 µM, the LC50 (NIH3T3) was 13 µM and the GI50 (PC-3) was 2.53 µM. The LC50 (PC-3) was 32.8 µM, the GI50 (SK-MEL-28) was 2.1 µM and the CC50 (SK-MEL-28) was 17 µM. The GI50 (OVCAR-5) was 2.83 µM, the CC50 (OVCAR-5) was 38.2 µM and the GI50 (TK-10) was 2.98 µM. The CC50 (TK-10) was 32.3 µM, the selectivity ratio [2] was 0.65 and the MIC (Staphylococcus aureus) was greater than 57 µM. It also gave a GI50 (Malme-3M) of 3.02 µM, an LC50 (Malme-3M) of 41.8 µM and a GI50 (OVCAR-4) of 4.5 µM. For the same compound, the LC50 (OVCAR-4) was 43.6 µM, the GI50 (SF-539) was 2.1 µM and the CC50 (SF-539) was 15.1 µM.

In the case of COc1ccc(C(=O)/C=C/c2ccc(Cl)cc2)cc1S(N)(=O)=O, the MIC [1] is reported as 14 µM (≈ 4.93 µg/mL), the GI50 (SK-OV-3) is reported as 5.96 µM and the LC50 (concentration killing 50% of cells relative to time zero) (SK-OV-3) is reported as 43.1 µM. For the same compound, the GI50 (RXF 393) was 1.98 µM, the LC50 (concentration causing 50% net cell kill) (RXF 393) was 7.96 µM and the GI50 (SW-620) was 1.76 µM. For the same compound, the CC50 (SW-620) was 8.45 µM, the GI50 (T47D) was 3.2 µM and the LC50 (T47D) was 59 µM. The GI50 (SN12C) was 2.72 µM, the LC50 (concentration giving 50% net cell kill) (SN12C) was 31.5 µM and the GI50 (SK-MEL-2) was 12.4 µM. The CC50 (SK-MEL-2) was 53.2 µM, the GI50 (CAKI-1) was 2.72 µM and the LC50 (CAKI-1) was 32.5 µM. For the same compound, the GI50 (HCT-15) was 2.14 µM, the LC50 (concentration killing 50% of cells) (HCT-15) was 59.3 µM and the GI50 (UACC-62) was 4.88 µM. For the same compound, the CC50 (UACC-62) was 44.8 µM, the GI50 (IGROV-1) was 2.67 µM and the LC50 (concentration giving 50% net cell kill) (IGROV-1) was 48.1 µM. For the same compound, the GI50 (OVCAR-8) was 3.55 µM, the LC50 (concentration giving 50% net cell kill) (OVCAR-8) was 32.6 µM and the GI50 (NCI-H23) was 2.54 µM. For the same compound, the LC50 (NCI-H23) was 40.9 µM, the GI50 (SK-MEL-5) was 5.69 µM and the CC50 (SK-MEL-5) was 42.7 µM. For the same compound, the GI50 (EKVX) was 4.56 µM, the LC50 (concentration killing 50% of cells) (EKVX) was 50.5 µM and the GI50 (OVCAR-3) was 2.04 µM. For the same compound, the LC50 (OVCAR-3) was 9.7 µM, the LC50 (NIH3T3) was 4.1 µM and the GI50 (PC-3) was 2.24 µM. The LC50 (PC-3) was 17 µM, the GI50 (SK-MEL-28) was 3.24 µM and the CC50 (SK-MEL-28) was 37.2 µM. For the same compound, the GI50 (OVCAR-5) was 3.08 µM, the CC50 (OVCAR-5) was 44.9 µM and the GI50 (TK-10) was 2.47 µM. It also gave a CC50 (TK-10) of 27.5 µM, a selectivity ratio [2] of 0.29 and an MIC (Staphylococcus aureus) greater than 57 µM. The GI50 (Malme-3M) was 5.89 µM, the LC50 (Malme-3M) was 54.8 µM and the GI50 (OVCAR-4) was 3.47 µM. For the same compound, the LC50 (OVCAR-4) was 40.4 µM, the GI50 (SF-539) was 1.6 µM and the CC50 (SF-539) was 6.82 µM.
